This passage reports viability, IC50 and Activity results from ChEMBL document CHEMBL4196055, “Synthesis and biological evaluation of α-santonin derivatives as anti-hepatoma agents” (Eur J Med Chem, 2018).

As a reminder, the IC50 is the concentration needed to halve the response being measured. A low value points to higher potency.

The subject of test [1] is QGY-7703. In words: Induction of apoptosis in human QGY7703 cells assessed as viable cells at 10 uM after 24 hrs by Annexin-V FITC/propidium iodide staining based flow cytometric analysis (reference value: 94.2 to 94.3%). The following applies: QGY-7703, 24 h, read-out: Activity. The format is functional. An outline of the steps: (§1)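 Assay in QGY-7703 cells kept in RPMI 1640 with 10% FBS. Seeded at 5 × 10^5 cells/well for 24 h, then treated for 24 h with 5, 10 or 15 μM compound, DMSO as control. Annexin V-FITC/PI staining for 15 min at room temperature in the dark, then immediate flow cytometry to count the apoptotic fractions.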

Test [2] relates to HepG2. In words: Antiproliferative activity against human HepG2 cells after 24 hrs by CCK-8 assay. It is filed as functional, cell-based. The following applies: HepG2, 24 h. An outline of the steps:
(§2)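 Cells in 10% FBS medium with penicillin/streptomycin at 37 °C, 5% CO2; HepG-2 in DMEM, QGY-7703, SMMC-7721 and QSG-7701 in RPMI 1640. Seeded 2 × 10^5 cells/well, grown 24 h, then exposed to five concentrations of compound or 1% DMSO vehicle for 24 h. CCK-8 added for 1 h, absorbance read at 450 nm; IC50 derived from the 5-dose data.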
Background: Formazan colour is commonly taken as a measure of viable cells.

Test [3] deals with QGY-7703. As to the kind of experiment: Induction of apoptosis in human QGY7703 cells assessed as early apoptotic cells at 10 uM after 24 hrs by Annexin-V FITC/propidium iodide staining based flow cytometric analysis (reference value: 0.8 to 1%). The format is functional. An outline of the steps:
as §1

Test [4] relates to QGY-7703. In words: Induction of apoptosis in human QGY7703 cells assessed as increase in cleaved caspase 3 level after 24 hrs by Western blot analysis. It is filed as functional, cell-based. An outline of the steps: (§3)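 QGY-7703 cells subcultured for 24 h, then given compound for 24 h, with DMSO as control. Lysates in buffer with protease inhibitors, protein measured by BCA, equal amounts run on 10% SDS-PAGE and moved to PVDF. Blocked in 5% milk, probed overnight at 4 °C for PARP, cleaved caspase 3, pro-caspase 3 and pro-caspase 9 (1:1000), with GAPDH loading control. IRDye secondaries, densitometry reported as grayscale values.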
For orientation: Immunoblotting shows a protein as a band on a membrane.

In test [5] the test system is QGY-7703. In words: Induction of apoptosis in human QGY7703 cells assessed as increase in cleaved PARP level after 24 hrs by Western blot analysis. It is filed as functional, cell-based. A digest of the protocol:
as §3

The test system of test [6] is QGY-7703. As to the kind of experiment: Induction of apoptosis in human QGY7703 cells assessed as early apoptotic cells at 5 uM after 24 hrs by Annexin-V FITC/propidium iodide staining based flow cytometric analysis (reference value: 0.8 to 1%). The format is functional. A digest of the protocol:
as §1

Test [7] concerns QGY-7703. In words: Induction of apoptosis in human QGY7703 cells assessed as early apoptotic cells at 15 uM after 24 hrs by Annexin-V FITC/propidium iodide staining based flow cytometric analysis (reference value: 0.8 to 1%). It is filed as functional. An outline of the steps: as §1
A general note: A flow cytometer gives signals particle by particle.

For test [8], the system named is QGY-7703. As to the kind of experiment: Induction of apoptosis in human QGY7703 cells assessed as viable cells at 15 uM after 24 hrs by Annexin-V FITC/propidium iodide staining based flow cytometric analysis (reference value: 94.2 to 94.3%). It is filed as functional. To be noted: QGY-7703, 24 h, read-out: Activity. An outline of the steps:
as §1

For test [9], the system named is SMMC-7721. As to the kind of experiment: Antiproliferative activity against human SMMC7721 cells after 24 hrs by CCK-8 assay. The following applies: SMMC-7721, 24 h. It is filed as functional, cell-based. An outline of the steps:
as §2

Test [10] has as its system QGY-7703. As to the kind of experiment: Induction of apoptosis in human QGY7703 cells assessed as late apoptotic cells at 10 uM after 24 hrs by Annexin-V FITC/propidium iodide staining based flow cytometric analysis (reference value: 4.1 to 4.3%). It is filed as functional. An outline of the steps: as §1
Test [11] has as its system QGY-7703. In words: Induction of apoptosis in human QGY7703 cells assessed as late apoptotic cells at 15 uM after 24 hrs by Annexin-V FITC/propidium iodide staining based flow cytometric analysis (reference value: 4.1 to 4.3%). It is filed as functional. A digest of the protocol: as §1
The test system of test [12] is QGY-7703. As to the kind of experiment: Induction of apoptosis in human QGY7703 cells assessed as decrease in pro-caspase 9 level after 24 hrs by Western blot analysis. The format is functional, cell-based. An outline of the steps: as §3
The test system of test [13] is QGY-7703. As to the kind of experiment: Induction of apoptosis in human QGY7703 cells assessed as necrotic cells at 15 uM after 24 hrs by Annexin-V FITC/propidium iodide staining based flow cytometric analysis (reference value: 0.6 to 0.7%). The format is functional. A digest of the protocol: as §1
Test [14] has as its system QGY-7703. As to the kind of experiment: Induction of apoptosis in human QGY7703 cells assessed as necrotic cells at 5 uM after 24 hrs by Annexin-V FITC/propidium iodide staining based flow cytometric analysis (reference value: 0.6 to 0.7%). It is filed as functional. A digest of the protocol:
as §1

Test [15] deals with QGY-7703. As to the kind of experiment: Induction of apoptosis in human QGY7703 cells assessed as late apoptotic cells at 5 uM after 24 hrs by Annexin-V FITC/propidium iodide staining based flow cytometric analysis (reference value: 4.1 to 4.3%). The format is functional. An outline of the steps:
as §1

Test [16] relates to QGY-7703. As to the kind of experiment: Induction of apoptosis in human QGY7703 cells assessed as viable cells at 5 uM after 24 hrs by Annexin-V FITC/propidium iodide staining based flow cytometric analysis (reference value: 94.2 to 94.3%). The format is functional. To be noted: QGY-7703, 24 h, read-out: Activity. A digest of the protocol:
as §1

Test [17] deals with QGY-7703. As to the kind of experiment: Induction of apoptosis in human QGY7703 cells assessed as necrotic cells at 10 uM after 24 hrs by Annexin-V FITC/propidium iodide staining based flow cytometric analysis (reference value: 0.6 to 0.7%). The format is functional. An outline of the steps:
as §1

The test system of test [18] is HepG2. In words: Antiproliferative activity against human HepG2 cells at 10 uM after 24 hrs by CCK-8 assay relative to control. The format is functional. A digest of the protocol: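 HepG-2 grown in DMEM with 10% FBS and penicillin/streptomycin (37 °C, 5% CO2). Seeded 2 × 10^5 cells/well for 24 h, then given a single 10 μM dose or 1% DMSO vehicle for 24 h. CCK-8 reagent for 1 h, A450 read, and percent inhibition calculated against untreated control cells.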

Test [19] can be described thus: Antiproliferative activity against human QSG7701 cells after 24 hrs by CCK-8 assay. The format is cell-based. The following applies: QSG7701, 24 h. An outline of the steps: as §2
Test [20] concerns QGY-7703. In words: Antiproliferative activity against human QGY7703 cells after 24 hrs by CCK-8 assay. It is filed as functional, cell-based. The following applies: QGY-7703, 24 h. A digest of the protocol:
as §2

Molecules are shown by their SMILES. Where only a bound is given, the exact number is not on record here.

For `C=C1C(=O)O[C@@H]2C3=C(C)[C@@H](OC(=O)/C=C/c4ccc(Cl)cc4)CC3[C@](C)(OC(C)=O)CC[C@@H]12` (stereo partly specified), the viability at 10 µM in test [1] turned out to be 69.7%. The IC50 in test [2] is 7.51 µM; in [9], 4.08 µM; in test [19] it was more than 100 µM; in [20] it was 3.06 µM. Moreover, the Activity is 11.3% in test [3]; “Dose-dependent effect” in test [4]; “Dose-dependent effect” in test [5]; 16.6% in test [6]; 38.1% in [7]; 18.8% in test [10]. Also, the Activity is 31.7% in test [11]; “Dose-dependent effect” in test [12]; 0.5% in [13]; 0% in [14]; 1.8% in test [15]; 0.2% in test [17]. In addition, the Activity in test [18] turned out to be 62.92%. Further, the viability at 15 µM in [8] came to 29.6%. In addition, the viability at 5 µM in test [16] was determined as 81.6%.
Regarding `O=c1[nH]cc(F)c(=O)[nH]1` [FLUOROURACIL], the viability at 10 µM in [1] was 76.3%. Moreover, the Activity in test [3] is on record as 12.6%; in test [6], 10.7%; in test [7] it was 23%; in test [10], 11.1%; in [11], 35.5%; in test [13], 0.4%. The Activity amounted to 0% in test [14], 0.9% in test [15], 0.1% in [17] and 50.58% in test [18]. For the same molecule, the viability at 15 µM in [8] worked out at 41.1%. Besides, the IC50 in test [9] worked out at 12.5 µM; in test [19] it was 6.92 µM; in test [20], 14.2 µM. Further, the viability at 5 µM in [16] was 88.4%.
In the case of `C=C1C(=O)O[C@@H]2C3=C(C)[C@@H](OC(=O)c4ccc(Cl)cc4)CC3[C@](C)(OC(C)=O)CC[C@@H]12` (stereo partly specified), in test [1], the viability at 10 µM came to 63.6%. Further, the half-maximal inhibitory concentration (IC50) in test [2] is 7.1 µM; in [9] it was 4.24 µM; in [19], 46.9 µM; in test [20], 10.1 µM. Moreover, the Activity is 15.5% in test [3]; “Dose-dependent effect” in [4]; “Dose-dependent effect” in test [5]; 20.6% in [6]; 24.4% in [7]; 20.6% in test [10]. Besides, the Activity in test [11] was 63.4%; in [12], “Dose-dependent effect”; in test [13] it was 0.6%; in test [14], 0%; in test [15], 1.7%; in [17] it was 0.3%. Further, the Activity in test [18] amounted to 72.69%. The viability at 15 µM in test [8] is 11.6%. For the same molecule, in [16], the viability at 5 µM turned out to be 77.7%.
